From ChEMBL document CHEMBL3632616, “Fluorination Patterning: A Study of Structural Motifs That Impact Physicochemical Properties of Relevance to Drug Discovery” (J Med Chem, 2015) come the findings set out here.

Each structure is given as a SMILES string. Converted amounts (≈) assume the structure as drawn.

Data set [1] is described as follows: Lipophilicity, Log P of the compound. It counts as physicochemical. The settings on record: octanol/water.
Data set [2] in a line: Intrinsic clearance in rat liver microsomes assessed per mg of protein. It counts as ADME. To be noted: read-out: CLH. In short, it runs like this: (§1)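 Compound incubated with liver microsomes (human for line 2, rat for line 3) and its concentration followed at up to 8 successive time points. Intrinsic pseudo-first-order decay rate constant (Clint) taken from linear regression of those concentrations and normalised to microsomal protein. Upper and lower bounds are 95% confidence levels from the regression.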

Data set [3] is described as follows: Aqueous solubility of the compound at pH 6.5. The format is physicochemical.
Data set [4] in a line: Intrinsic clearance in human liver microsomes assessed per mg of protein. The format is ADME. To be noted: read-out: CLH. The procedure, abridged: as §1
(In general: Liver microsomes are vesicles of endoplasmic reticulum, rich in cytochrome P450 enzymes.)

For orientation: logP means the decadic logarithm of the partition coefficient of the neutral form, usually between octanol and water. As to `C[C@H](F)[C@H](F)Cc1c[nH]c2ccccc12` (racemic), in data set [1], the logP worked out at 2.8.
Same read-out and setting: the figure for `FC[C@@H](F)[C@H](F)Cc1c[nH]c2ccccc12` (racemic) is 2.7; for `C[C@@H](F)[C@H](F)Cc1c[nH]c2ccccc12` (racemic) it is 2.8.
One may read the solubility as the concentration that dissolves in the medium under given conditions. Lower therefore signals a poorly soluble substance. The molecule `FC(F)(F)CCc1c[nH]c2ccccc12` showed a logP in data set [1] of 3.1. In addition, the microsomal CLint in data set [2] is 290 µL/min/mg; in data set [4], 410 µL/min/mg. In data set [3], this molecule yielded a solubility of 30 µM (≈ 6.4 µg/mL).
The corresponding values for `FCC(F)Cc1c[nH]c2ccccc12` (stereo unspecified) are 2.5, 142 µL/min/mg, 212 µL/min/mg and over 1720 µM.
Take `FCC(F)CCc1c[nH]c2ccccc12` (stereo unspecified): the logP in data set [1] turned out to be 2.8. Also, the microsomal CLint in data set [2] amounted to 492 µL/min/mg; in data set [4], 245 µL/min/mg. For the same molecule, the concentration in solution in data set [3] (solubility) came to 277 µM (≈ 58 µg/mL).
In turn, `FCCCc1c[nH]c2ccccc12` gave a logP in data set [1] of 2.8.
Molecule `FC(F)CCc1c[nH]c2ccccc12` displayed a log partition coefficient (logP) in data set [1] of 2.9. Further, the figures for the microsomal CLint in data set [2] and in data set [4] were 294 µL/min/mg and 372 µL/min/mg, respectively.
`CC(F)(F)Cc1c[nH]c2ccccc12` showed a logP in data set [1] of 2.8. The microsomal CLint stood at 226 µL/min/mg in data set [2] and 508 µL/min/mg in data set [4]. This molecule displayed a solubility in data set [3] of 820 µM (≈ 160 µg/mL).
Taken in the same sequence, the figures for `CC(F)(F)CCc1c[nH]c2ccccc12` were 3, 584 µL/min/mg, 321 µL/min/mg and 115 µM (≈ 24.1 µg/mL).
Turning to `FC[C@H](F)[C@H](F)Cc1c[nH]c2ccccc12` (racemic), the logP in data set [1] came out at 2.7.
`CCCc1c[nH]c2ccccc12` returned a log partition coefficient (logP) in data set [1] of 3.3. The microsomal CLint is 182 µL/min/mg in data set [2] and 513 µL/min/mg in data set [4]. In data set [3], this molecule came in with a solubility of 200 µM (≈ 31.8 µg/mL).
Taken in the same sequence, the figures for `CCC(F)(F)Cc1c[nH]c2ccccc12` were 3.1, 644 µL/min/mg, 271 µL/min/mg and 182 µM (≈ 38.1 µg/mL).
